Source: article PMC6682041 (ACS Omega, 2019)

Tests used:
electric eel AChE [1] = target: T1, electric eel AChE (Electrophorus electricus, UniProt O42275); assay: Cholinesterase enzyme inhibition assay; type: biochemical
Outline: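 Electric eel AChE, added as a 0.36 U/mL solution, was preincubated 15 min at room temperature in sodium phosphate buffer (pH 8.0) with test compound dissolved in 10% DMSO. DTNB and […] substrate were then added, with a further 10 min at room temperature. Absorbance was read at 412 nm, in triplicate. % inhibition = (1 − T/C) × 100; IC50 from the log dose–inhibition curve.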

Aβ25–35 = Aβ25–35 (Homo sapiens, UniProt P05067); assay: Self-induced Aβ25–35 aggregation inhibition assay; type: biochemical; settings: read-out: inhibition of self-induced Aβ25–35 aggregation
Outline: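 Aβ25–35 was lyophilized from HFIP, taken to a 0.4 mM stock in 65% acetonitrile and diluted 2-fold in 69 mM phosphate pH 7.0. Test compound (0.2, 2, 20 µM) or reference inhibitor (10 µM) was added, then 24 h at 4 °C. ThT (25 µM, glycine–NaOH pH 8.5) was added, with 5 min before reading ex 446/em 490 nm. %inhibition = 100 − (Fi/Fc × 100); mean ± SD, n=3.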

electric eel AChE [2] = target: T1, electric eel AChE; assay: Enzyme kinetics of AChE inhibition; type: biochemical; settings: for AChE inhibition type: determined by the Lineweaver–Burk plot
Outline: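 Electric eel AChE (0.36 U/mL solution) was preincubated 15 min at RT with the test compound (0.5–10 µM, from 10% DMSO) in sodium phosphate buffer pH 8.0. DTNB and acetylthiocholine (0.1, 0.3, 0.6 […]) were then added, with 10 min at RT and A412 read. Run in triplicate. Inhibition type came from Lineweaver–Burk plots and Ki from Dixon plots.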

horse serum BChE [3] = target: T2, horse serum BChE (Equus caballus, UniProt P81908); assay: Enzyme kinetics of BChE inhibition; type: biochemical; settings: for BChE inhibition type: determined by the Lineweaver–Burk plot
Outline: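 Horse serum BChE (0.36 U/mL solution) was preincubated 15 min at RT with the test compound (1.25–10 µM, from 10% DMSO) in sodium phosphate buffer pH 8.0. Reaction started with DTNB plus butyrylthiocholine (0.1, 0.3, 0.6 […]), then 10 min at RT and A412 read. Run in triplicate. Lineweaver–Burk plots gave the inhibition mode; Dixon plots gave Ki.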

[4] = target: T3, human recombinant β-secretase (BACE1) (Homo sapiens, UniProt P56817); assay: BACE1 enzyme inhibition assay; type: biochemical
human recombinant GSK-3β = human recombinant GSK-3β (Homo sapiens, UniProt P49841); assay: biochemical
[5] = target: T3, human recombinant β-secretase (BACE1); assay: Enzyme kinetics of BACE1 inhibition; type: biochemical; settings: for BACE1 inhibition type: determined by the Lineweaver–Burk plot
Outline: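 FRET kit using human recombinant β-secretase (1.0 U/mL solution) in assay buffer pH 4.5. The test compound (0.625–5 µM) was mixed with substrate at 250, 375 or 750 nM and incubated 60 min at RT in the dark. Fluorescence was read at ex 545/em 585 nm, and inhibition taken from the 0 to 60 min change versus control. Lineweaver–Burk plots gave the mechanism; Dixon plots gave Ki.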

horse serum BChE [6] = target: T2, horse serum BChE; assay: Cholinesterase enzyme inhibition assay; type: biochemical

Chain of human recombinant GSK-3β (P49841 whole entry): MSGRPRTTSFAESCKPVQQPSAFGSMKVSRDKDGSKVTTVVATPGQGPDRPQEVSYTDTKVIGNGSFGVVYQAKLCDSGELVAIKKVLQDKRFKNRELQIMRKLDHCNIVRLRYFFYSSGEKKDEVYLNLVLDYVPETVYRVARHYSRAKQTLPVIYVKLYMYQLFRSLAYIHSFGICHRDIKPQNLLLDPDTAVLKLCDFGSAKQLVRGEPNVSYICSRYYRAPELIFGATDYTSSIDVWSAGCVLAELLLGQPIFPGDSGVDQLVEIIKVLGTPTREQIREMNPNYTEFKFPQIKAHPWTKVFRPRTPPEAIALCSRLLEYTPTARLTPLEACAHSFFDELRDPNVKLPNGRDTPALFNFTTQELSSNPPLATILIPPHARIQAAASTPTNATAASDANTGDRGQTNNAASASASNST
T3 sequence (P56817 46-501): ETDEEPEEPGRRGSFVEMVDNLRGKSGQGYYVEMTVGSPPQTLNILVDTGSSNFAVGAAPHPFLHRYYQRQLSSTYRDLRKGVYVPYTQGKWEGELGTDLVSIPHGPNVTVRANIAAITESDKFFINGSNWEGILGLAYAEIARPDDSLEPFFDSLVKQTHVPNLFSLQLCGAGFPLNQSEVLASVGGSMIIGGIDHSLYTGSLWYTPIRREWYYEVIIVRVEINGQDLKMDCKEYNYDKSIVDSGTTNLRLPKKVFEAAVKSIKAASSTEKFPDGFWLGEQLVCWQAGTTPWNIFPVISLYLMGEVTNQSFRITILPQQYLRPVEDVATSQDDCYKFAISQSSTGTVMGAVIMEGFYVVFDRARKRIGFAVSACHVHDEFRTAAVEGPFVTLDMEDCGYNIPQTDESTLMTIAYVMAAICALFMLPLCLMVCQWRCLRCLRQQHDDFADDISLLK
T2 sequence (P81908 whole entry): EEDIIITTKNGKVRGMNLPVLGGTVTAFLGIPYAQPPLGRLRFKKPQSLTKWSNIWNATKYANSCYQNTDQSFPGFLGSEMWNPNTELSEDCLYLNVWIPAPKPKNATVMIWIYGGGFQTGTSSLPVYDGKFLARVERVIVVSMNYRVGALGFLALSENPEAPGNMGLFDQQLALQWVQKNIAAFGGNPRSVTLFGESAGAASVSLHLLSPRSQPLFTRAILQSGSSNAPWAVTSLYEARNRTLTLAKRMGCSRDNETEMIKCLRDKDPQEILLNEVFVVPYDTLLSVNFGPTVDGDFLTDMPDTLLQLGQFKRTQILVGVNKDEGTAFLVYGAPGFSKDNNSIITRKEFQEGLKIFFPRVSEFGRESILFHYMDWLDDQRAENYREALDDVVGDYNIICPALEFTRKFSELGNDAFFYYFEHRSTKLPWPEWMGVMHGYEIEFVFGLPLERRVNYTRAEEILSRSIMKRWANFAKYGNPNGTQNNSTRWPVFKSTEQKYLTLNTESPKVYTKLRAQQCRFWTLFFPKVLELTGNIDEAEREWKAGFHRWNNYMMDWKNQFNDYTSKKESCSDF
T1 sequence (O42275 24-633): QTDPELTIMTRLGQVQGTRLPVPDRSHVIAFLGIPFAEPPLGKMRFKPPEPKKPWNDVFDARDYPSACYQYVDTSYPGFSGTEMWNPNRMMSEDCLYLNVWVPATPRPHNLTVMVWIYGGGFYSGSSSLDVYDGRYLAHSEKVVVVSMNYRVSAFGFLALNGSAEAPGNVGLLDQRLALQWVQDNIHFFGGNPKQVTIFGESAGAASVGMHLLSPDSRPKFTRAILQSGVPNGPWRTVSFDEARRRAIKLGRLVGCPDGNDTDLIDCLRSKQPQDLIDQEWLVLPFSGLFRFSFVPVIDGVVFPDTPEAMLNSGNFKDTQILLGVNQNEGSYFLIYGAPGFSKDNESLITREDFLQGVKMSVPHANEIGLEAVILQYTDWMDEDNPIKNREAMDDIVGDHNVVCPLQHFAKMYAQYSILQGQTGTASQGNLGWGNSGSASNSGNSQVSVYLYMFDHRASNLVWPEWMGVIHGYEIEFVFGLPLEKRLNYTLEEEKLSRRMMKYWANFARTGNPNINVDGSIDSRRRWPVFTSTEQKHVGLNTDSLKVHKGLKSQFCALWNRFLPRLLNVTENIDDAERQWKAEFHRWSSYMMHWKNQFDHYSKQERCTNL

SMILES | IC50 (electric eel AChE [1]) | inhibition at 20 µM (Aβ25–35) | Ki (electric eel AChE [2]) | AChE inhibition type (electric eel AChE [2]) | Ki (horse serum BChE [3]) | BChE inhibition type (horse serum BChE [3]) | IC50 [4] | IC50 (human recombinant GSK-3β) | Ki [5] | BACE1 inhibition type [5] | IC50 (horse serum BChE [6]) | inhibition at 10 µM (Aβ25–35)
COCc1c(Br)c(O)c(O)c(Br)c1Br [Compound 2, 2,3,6-tribromo-4,5-dihydroxybenzyl methyl ether] | 9.61 ± 0.35 µM | 56.7% | 0.71 µM | mixed | 0.51 µM | competitive | 4.79 ± 0.82 µM | 140 ± 15.1 µM | 0.7 µM | noncompetitive | 14.4 ± 0.27 µM | 
Oc1c(O)c(Br)c(COCc2c(Br)c(O)c(O)c(Br)c2Br)c(Br)c1Br [Compound 3, bis-(2,3,6-tribromo-4,5-dihydroxybenzyl) ether] | 2.66 ± 0.24 µM | 58.5% | 0.64 µM | mixed | 0.37 µM | competitive | 2.32 ± 0.1 µM | 56.5 ± 2.48 µM | 1.24 µM | competitive | 4.03 ± 0.15 µM | 
COc1ccc2cc3[n+](cc2c1OC)CCc1cc2c(cc1-3)OCO2 [berberine, reference compound] | 1.17 ± 0.09 µM |  |  |  |  |  |  |  |  |  |  | 
COc1cc(/C=C/C(=O)CC(=O)/C=C/c2ccc(O)c(OC)c2)ccc1O [curcumin, reference compound] |  |  |  |  |  |  |  |  |  |  |  | 52.4%
O=c1cc(-c2ccc(O)c(O)c2)oc2cc(O)cc(O)c12 [luteolin, reference compound] |  |  |  |  |  |  |  | 5.42 ± 0.19 µM |  |  |  | 
OCc1c(Br)c(O)c(O)c(Br)c1Br [Compound 1, 2,3,6-tribromo-4,5-dihydroxybenzyl alcohol] | 7.31 ± 0.25 µM | 66.8% | 0.58 µM | mixed | 1.15 µM | competitive | 5.16 ± 0.6 µM | 229 ± 12.1 µM | 3.1 µM | noncompetitive | 8.95 ± 2.18 µM | 
